# Laboratory results reported in ChEMBL document CHEMBL1641387, “Antiproliferative effects of saponins from the roots of Platycodon grandiflorum on cultured human tumor cells” (J Nat Prod, 2010).
# Active and inactive are the calls of the source. The calls are words filed in the database; no cut-off is given here.
# Columns and labels:
# Type in all cases: functional, cell-based
# [1] = (§1) Antiproliferative activity against human MESSA/DX5 cells after 48 hrs by sulforhodamine B assay; settings: MES-SA/Dx5, 48 h
# In short: (§2)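 Cells kept in RPMI1640 with 5% FBS at 37 °C, 5% CO2. HCT15/CL02 is a line derived from HCT15 by stepwise doxorubicin exposure. Cells seeded and left 24 h to attach, then exposed continuously for 48 h to serially diluted saponins. Fixed with cold 10% TCA, 1 h at 4 °C, stained with 0.4% SRB, dye solubilized in 10 mM Tris (pH 10.5), absorbance at 520 nm. Each run in triplicate; IC50 by nonlinear regression, mean ± SD of three independent experiments.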
# HCT-15 [2] = test: Antiproliferative activity against human HCT15 cells after 48 hrs by sulforhodamine B assay; settings: for IC50: HCT-15, 48 h; in short: as §2
# [3] = (§3) Antiproliferative activity against human MESSA cells after 48 hrs by sulforhodamine B assay; settings: MES-SA; in short: as §2
# [4] = (§4) Antiproliferative activity against human HCT15/CL02 cells after 48 hrs by sulforhodamine B assay; settings: HCT-15, 48 h; in short: as §2
# MES-SA/Dx5 = test: as §1; in short: as §2
# MES-SA = test: as §3; in short: as §2
# HCT-15 [5] = test: as §4; in short: as §2
Compound,IC50 [1],IC50 (HCT-15 [2]),IC50 [3],IC50 [4],Activity (MES-SA/Dx5),Activity (HCT-15 [2]),Activity (MES-SA),Activity (HCT-15 [5])
C[C@@H]1O[C@@H](O[C@H]2[C@H](OC(=O)[C@]34CCC(C)(C)C[C@H]3C3=CC[C@@H]5[C@@]6(C)C[C@H](O)[C@H](O[C@@H]7O[C@H](CO)[C@@H](O)[C@H](O)[C@H]7O)C(CO)(CO)[C@@H]6CC[C@@]5(C)[C@]3(C)C[C@H]4O)OC[C@H](O)[C@@H]2O)[C@H](O)[C@H](O)[C@H]1O[C@@H]1OC[C@@H](O)[C@H](O[C@@H]2OC[C@](O)(CO)[C@H]2O)[C@H]1O [PLATYCODIN D],> 10 µM,5.7 µM,3.9 µM,7.9 µM,–,–,–,–
CC(=O)O[C@H]1[C@H](O[C@H]2[C@H](OC(=O)[C@]34CCC(C)(C)C[C@H]3C3=CC[C@@H]5[C@@]6(C)C[C@H](O)[C@H](O[C@@H]7O[C@H](CO)[C@@H](O)[C@H](O)[C@H]7O)[C@@](C)(CO)[C@@H]6CC[C@@]5(C)[C@]3(C)C[C@H]4O)OC[C@H](O)[C@@H]2O)O[C@@H](C)[C@H](O[C@@H]2OC[C@@H](O)[C@H](O[C@@H]3OC[C@](O)(CO)[C@H]3O)[C@H]2O)[C@H]1O,6.2 µM,> 10 µM,6.3 µM,> 10 µM,–,–,–,–
CC(=O)O[C@H]1[C@@H](O)[C@H](O[C@H]2[C@H](OC(=O)[C@]34CCC(C)(C)C[C@H]3C3=CC[C@@H]5[C@@]6(C)C[C@H](O)[C@H](O[C@@H]7O[C@H](CO)[C@@H](O)[C@H](O[C@@H]8O[C@H](CO)[C@@H](O)[C@H](O)[C@H]8O)[C@H]7O)[C@@](C)(CO)[C@@H]6CC[C@@]5(C)[C@]3(C)C[C@H]4O)OC[C@H](O)[C@@H]2O)O[C@@H](C)[C@@H]1O[C@@H]1OC[C@@H](O)[C@H](O[C@@H]2OC[C@](O)(CO)[C@H]2O)[C@H]1O [2'OACETYLPOLYGALACIN D2],3.4 µM,3.6 µM,3.4 µM,5.9 µM,–,–,–,–
CC(=O)O[C@H]1[C@@H](O)[C@H](O[C@H]2[C@H](OC(=O)[C@]34CCC(C)(C)C[C@H]3C3=CC[C@@H]5[C@@]6(C)C[C@H](O)[C@H](O[C@@H]7O[C@H](CO)[C@@H](O)[C@H](O)[C@H]7O)C(CO)(CO)[C@@H]6CC[C@@]5(C)[C@]3(C)C[C@H]4O)OC[C@H](O)[C@@H]2O)O[C@@H](C)[C@@H]1O[C@@H]1OC[C@@H](O)[C@H](O[C@@H]2OC[C@](O)(CO)[C@H]2O)[C@H]1O,2.2 µM,3.4 µM,2.3 µM,4.2 µM,–,–,–,–
C[C@@H]1O[C@@H](O[C@H]2[C@H](OC(=O)[C@]34CCC(C)(C)C[C@H]3C3=CC[C@@H]5[C@@]6(C)C[C@H](O)[C@H](O[C@@H]7O[C@H](CO)[C@@H](O)[C@H](O[C@@H]8O[C@H](CO)[C@@H](O)[C@H](O)[C@H]8O)[C@H]7O)[C@@](C)(CO)[C@@H]6CC[C@@]5(C)[C@]3(C)C[C@H]4O)OC[C@H](O)[C@@H]2O)[C@H](O)[C@H](O)[C@H]1O[C@@H]1OC[C@@H](O)[C@H](O[C@@H]2OC[C@](O)(CO)[C@H]2O)[C@H]1O [POLYGALACIN D2],3.4 µM,3.8 µM,2.6 µM,5.8 µM,–,–,–,–
C[C@@H]1O[C@@H](O[C@H]2[C@H](OC(=O)[C@]34CCC(C)(C)C[C@H]3C3=CC[C@@H]5[C@@]6(C)C[C@H](O)[C@H](O[C@@H]7O[C@H](CO)[C@@H](O)[C@H](O)[C@H]7O)[C@@](C)(CO)[C@@H]6CC[C@@]5(C)[C@]3(C)C[C@H]4O)OC[C@H](O)[C@@H]2O)[C@H](O)[C@H](O)[C@H]1O[C@@H]1OC[C@@H](O)[C@H](O[C@@H]2OC[C@](O)(CO)[C@H]2O)[C@H]1O [POLYGALACIN D],7.7 µM,8.5 µM,5 µM,> 10 µM,–,–,–,–
CC(=O)O[C@H]1[C@H](O[C@H]2[C@H](OC(=O)[C@]34CCC(C)(C)C[C@H]3C3=CC[C@@H]5[C@@]6(C)C[C@H](O)[C@H](O[C@@H]7O[C@H](CO)[C@@H](O)[C@H](O[C@@H]8O[C@H](CO)[C@@H](O)[C@H](O)[C@H]8O)[C@H]7O)[C@@](C)(CO)[C@@H]6CC[C@@]5(C)[C@]3(C)C[C@H]4O)OC[C@H](O)[C@@H]2O)O[C@@H](C)[C@H](O[C@@H]2OC[C@@H](O)[C@H](O[C@@H]3OC[C@](O)(CO)[C@H]3O)[C@H]2O)[C@H]1O,3.4 µM,3.6 µM,3.3 µM,5.8 µM,–,–,–,–
CC(=O)O[C@H]1[C@H](O[C@H]2[C@H](OC(=O)[C@]34CCC(C)(C)C[C@H]3C3=CC[C@@H]5[C@@]6(C)C[C@H](O)[C@H](O[C@@H]7O[C@H](CO)[C@@H](O)[C@H](O)[C@H]7O)C(CO)(CO)[C@@H]6CC[C@@]5(C)[C@]3(C)C[C@H]4O)OC[C@H](O)[C@@H]2O)O[C@@H](C)[C@H](O[C@@H]2OC[C@@H](O)[C@H](O[C@@H]3OC[C@](O)(CO)[C@H]3O)[C@H]2O)[C@H]1O [3'O-ACETYLPLATYCODIN D],2.2 µM,3.4 µM,2.3 µM,4.1 µM,–,–,–,–
C[C@@H]1O[C@@H](O[C@H]2[C@H](OC(=O)[C@]34CCC(C)(C)C[C@H]3C3=CC[C@@H]5[C@@]6(C)C[C@H](O)[C@H](O[C@@H]7O[C@H](CO)[C@@H](O)[C@H](O[C@@H]8O[C@H](CO)[C@@H](O)[C@H](O)[C@H]8O)[C@H]7O)C(CO)(CO)[C@@H]6CC[C@@]5(C)[C@]3(C)C[C@H]4O)OC[C@H](O)[C@@H]2O)[C@H](O)[C@H](O)[C@H]1O[C@@H]1OC[C@@H](O)[C@H](O)[C@H]1O,–,–,–,–,Active,Active,Active,Active
CC(=O)O[C@H]1[C@@H](O)[C@H](O[C@H]2[C@H](OC(=O)[C@]34CCC(C)(C)C[C@H]3C3=CC[C@@H]5[C@@]6(C)C[C@H](O)[C@H](O[C@@H]7O[C@H](CO)[C@@H](O)[C@H](O)[C@H]7O)[C@@](C)(CO)[C@@H]6CC[C@@]5(C)[C@]3(C)C[C@H]4O)OC[C@H](O)[C@@H]2O)O[C@@H](C)[C@@H]1O[C@@H]1OC[C@@H](O)[C@H](O[C@@H]2OC[C@](O)(CO)[C@H]2O)[C@H]1O,4.2 µM,6.7 µM,3.6 µM,> 10 µM,–,–,–,–
C[C@@H]1O[C@@H](O[C@H]2[C@H](OC(=O)[C@]34CCC(C)(C)C[C@H]3C3=CC[C@@H]5[C@@]6(C)C[C@H](O)[C@H](O[C@@H]7O[C@H](CO)[C@@H](O)[C@H](O[C@@H]8O[C@H](CO)[C@@H](O)[C@H](O)[C@H]8O)[C@H]7O)C(CO)(CO)[C@@H]6CC[C@@]5(C)[C@]3(C)C[C@H]4O)OC[C@H](O)[C@@H]2O)[C@H](O)[C@H](O)[C@H]1O[C@@H]1OC[C@@H](O)[C@H](O[C@@H]2OC[C@](O)(CO)[C@H]2O)[C@H]1O [PLATYCODIN D2],5.2 µM,9.6 µM,3.5 µM,5.7 µM,–,–,–,–
COc1cc([C@@H]2c3cc4c(cc3[C@@H](O[C@@H]3O[C@@H]5CO[C@@H](C)O[C@H]5[C@H](O)[C@H]3O)[C@H]3COC(=O)[C@H]23)OCO4)cc(OC)c1O [ETOPOSIDE],> 10 µM,1.6 µM,0.3 µM,> 10 µM,–,–,–,–
